High-throughput results as filed in PubChem BioAssay.
The list is not random: actives were taken first. Their share in the collection is about 3%.
Cl transport mod: modulates chloride dependent transport by human KCC2. Q9H2X9. KCC2 cells, thallium flux FluoZin-2 fluorescence. B-score of Tl+ flux slope (higher = more flux/activation; lower = inhibition) at 10 µM. 2.2% of 190,000 active. AID 1456;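 active = thallium flux slope and its plate-corrected score both differing from the plate sample mean at a set confidence after two filtering rounds, in either direction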;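 note: slope of fluorescence scaled to starting intensity during 10 to 20 s after thallium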
ROMK primary: modulators of human ROMK potassium channel; P48048; Tet-inducible ROMK, thallium flux fluorescence; actives lie on both sides; B-score at 10 µM; 2% of 130,000 active;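 active = signal ratio slope over the read window, or its plate-corrected B-score, at least 3 SD from the plate mean, either direction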;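 note: B-score of the F/F0 ratio slope over 7 to 12 s after thallium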
Target sequence (P48048 whole entry, looked up): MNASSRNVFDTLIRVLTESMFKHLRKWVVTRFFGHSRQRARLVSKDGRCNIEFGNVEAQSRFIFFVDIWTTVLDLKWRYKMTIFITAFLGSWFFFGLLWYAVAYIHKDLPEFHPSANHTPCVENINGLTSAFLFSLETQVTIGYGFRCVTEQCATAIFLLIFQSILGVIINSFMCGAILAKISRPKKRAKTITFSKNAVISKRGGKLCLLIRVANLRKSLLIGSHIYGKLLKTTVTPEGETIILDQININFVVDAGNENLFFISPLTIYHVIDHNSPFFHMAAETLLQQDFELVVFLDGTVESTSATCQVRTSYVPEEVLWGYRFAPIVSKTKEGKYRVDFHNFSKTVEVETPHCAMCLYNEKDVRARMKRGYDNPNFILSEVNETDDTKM
Rad51 HR inh: blocks human Rad51 in homologous recombination | Q06609 | 0.085% of 200,000 active | hRad51 DNA strand exchange, fluorescence dequenching | inhibition, % at 10 µM;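 active = inhibition above 40% at the single screening dose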;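 note: 0% = DMSO control wells and 100% = blanks with heterologous ssDNA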
Target sequence (Q06609 whole entry, looked up): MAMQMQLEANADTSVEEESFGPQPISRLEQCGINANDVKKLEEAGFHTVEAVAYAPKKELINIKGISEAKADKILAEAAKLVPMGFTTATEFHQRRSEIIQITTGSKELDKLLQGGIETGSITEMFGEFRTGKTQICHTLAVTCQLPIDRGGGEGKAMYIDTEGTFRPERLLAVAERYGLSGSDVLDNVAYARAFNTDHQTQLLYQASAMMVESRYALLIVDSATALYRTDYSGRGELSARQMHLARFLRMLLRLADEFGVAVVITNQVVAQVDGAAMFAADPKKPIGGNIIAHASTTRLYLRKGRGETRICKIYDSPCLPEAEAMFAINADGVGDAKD
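Read-out basis: percent inhibition relative to plate controls and blanks / Assay system: human Rad51 nucleoprotein filaments preassembled on unlabelled ssDNA / Timing: filaments 15 min 37 °C, then compound 30 min / Control set: per-plate controls and blanks / Technique: fluorescence dequenching at 485/520 nm / Compound: 10 µM final, single point / Also added: Fluorescein- and BHQ1-tagged 47-mer duplex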
PKD1 inh: blocks activity of human protein kinase D1; Q15139; PKD1 kinase fluorescence polarization assay; inhibition, % (test concentration not listed); 0.056% of 200,000 active; AID 797; in the data active = inhibition above about 50%
KCC2 secondary: confirmation of human KCC2 transport modulators. shares compounds with Cl transport mod. HEK293-KCC2, thallium flux, FluoZin2 fluorescence; active compounds read high. normalised thallium flux (F/F0 slope) at 10 µM. 15% of 3,700 active. AID 1713;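 active = thallium flux slope above the same plate's solvent-only control mean plus 3 SD; inconclusive = the two replicate wells disagree; inactive = no significant difference from solvent-only control wells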
KCC2 bumet counter: thallium flux despite bumetanide block in KCC2 cells, secondary assay 3; AID 1714; shares compounds with Cl transport mod; HEK293-KCC2 + bumetanide/ouabain, thallium flux FluoZin2; active compounds read high; normalized thallium flux at 10 µM; 49% of 3,700 active;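 active = thallium entry rate above the same plate's blocked-transporter control wells by more than 3 SD; inconclusive = the two repeat wells disagree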;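 note: raw slope of fluorescence over initial fluorescence between 10 and 20 s after thallium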
KCC2 sec2: confirmation of human KCC2 transport modulators. 23% of 3,700 active. AID 1715. normalized thallium flux at 10 µM. HEK293-KCC2, thallium flux FluoZin2 fluorescence; actives lie on both sides; F/F0 rise rate, 10–20 s post-thallium. shares compounds with Cl transport mod;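 active = thallium flux slope more than 3 SD above or below the plate's solvent-only control mean, mostly below; inconclusive = the two repeat wells disagreed; inactive = no significant shift from solvent-only controls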;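 note: raw slope with 0.1% DMSO as baseline and bumetanide as block control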
HEK293 Tl flux: parental HEK flux effect, counter-screen; shares compounds with Cl transport mod; HEK293 parental cells, thallium flux FluoZin2, ouabain; baseline-ratio fluorescence slope, 10–20 s after thallium; thallium flux rate (normalised fluorescence) at 10 µM; 46% of 3,700 active; AID 1716;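 active = thallium flux rate significantly above the same plate's solvent-only control wells, beyond their mean plus 3 SD; inconclusive = the two replicate wells gave conflicting results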
KCC2 retest ouab: KCC2 (human) modulation, ouabain retest. 48% of 3,700 active. HEK293-KCC2, thallium flux FluoZin2 fluorescence; bidirectional: low = inhibitor, high = activator. raw Tl+ flux slope (below DMSO = inhibition, above = activation) at 10 µM. shares compounds with Cl transport mod;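 active = thallium flux slope beyond 3 SD from same-plate DMSO control mean in most replicates, usually higher, sometimes lower; inconclusive = repeat tests gave conflicting results; inactive = no significant difference from controls in most replicates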;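 note: slope of initial-normalized fluorescence between seconds 10 and 20 after thallium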
HEK counter2: parental HEK flux effect, counter-screen 2; shares compounds with Cl transport mod; 33% of 3,700 active; thallium flux slope at 10 µM; HEK293 parental, thallium flux FluoZin-2 fluorescence slope;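 active = thallium flux slope above the same plate's solvent-control mean plus 3 SD in both duplicate wells; inconclusive = duplicate wells that disagreed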;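 note: run without ouabain in cells lacking the KCC2 cotransporter; slope of fluorescence scaled to its starting value between 10 and 20 s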
Numbers without * were called inactive; u = inconclusive; x = no result shown.

SMILES	Cl transport mod	ROMK primary	Rad51 HR inh	PKD1 inh	KCC2 secondary	KCC2 bumet counter	KCC2 sec2	HEK293 Tl flux	KCC2 retest ouab	HEK counter2
CCN(c1cccc(C)c1)S(=O)(=O)c1cccc2nsnc12	3.9*	0	x	-9	0.0058	u	0.027*	0.0059*	0.015*	0.009*
Cc1cccc(NC(=O)c2ccccc2OCC(=O)N2CCCC2)c1C	-1.3	0.024	-11	-4	x	x	x	x	x	x
COc1ccc(CCNC(=O)C2CCCN(c3ncccn3)C2)cc1 (stereo not drawn)	0.99	0.26	4	-3	x	x	x	x	x	x
O=C(Cn1nc2ccccc2n1)N/N=C/c1cc(Cl)cc([N+](=O)[O-])c1O	-5.3*	2	6	2	0.0071	u	0.025*	0.0071	u	0.011
O=C1CC(c2nc3ccccc3[nH]2)CN1Cc1ccccc1 (stereo not drawn)	-3.4*	x	5	-15	0.012*	u	0.03	0.0082	0.021	0.011
N#Cc1nc(Cc2cccc3ccccc23)oc1N1CCOCC1	-6*	x	-7	4	0.0068	0.0044	0.022*	0.0075	0.012*	0.01
CC(C)C(C)(C#N)NC(=O)CSc1nc2scc(-c3ccc(F)cc3)c2c(=O)n1Cc1ccccc1 (stereo not drawn)	1.8	x	-6	0	x	x	x	x	x	x
Cc1ccc(N=Nc2ccc(O)c3ncccc23)cc1C	8.2*	x	-3	-6	0.0078	0.0077*	0.032	0.014*	0.023	u
COc1cccc2cc(-c3nnc(SCC(=O)Nc4nc(C)cs4)n3C)oc12	-3*	-0.029	1	-9	0.0085	0.0057	0.03	0.0067	0.023	0.01
O=C(N/N=C/c1ccc[nH]1)c1sc2ccccc2c1Cl	9.7*	-0.018	-4	-2	0.014*	0.094*	0.029	0.024*	0.05*	0.011*
CN1/C(=C\C=Nc2ccc3ccccc3c2)C(C)(C)c2ccccc21	x	x	-26	-12	x	x	x	x	x	x
Cc1ccc(CNC(=O)CCC2CCCN(Cc3c(C)nn(C(C)C)c3C)C2)o1 (stereo not drawn)	x	-0.03	6	0	x	x	x	x	x	x
CCOC(=O)c1ccc(NC(=S)Nc2ccccc2N)cc1	x	x	4	x	x	x	x	x	x	x
CC(NC(=O)c1ccc(OC2CCN(C(=O)c3cccnc3)CC2)cc1)C1CC1 (stereo not drawn)	-0.17	-0.35	-3	-1	x	x	x	x	x	x
O=C(NC(=S)N1CCN(C/C=C/c2ccccc2)CC1)c1ccc(Cl)nc1	68*	x	9	x	0.0077	0.08*	0.063*	0.056*	0.067*	0.054*
Cc1ccc(C(=O)Nc2nnc(-c3ccco3)o2)cc1C	8*	x	-8	-2	0.013*	0.039*	0.029	0.019*	0.038*	0.011*
CCOC(=O)C1=C(CN2CCCCC2)NC(=O)NC1c1cc(C)ccc1C (stereo not drawn)	x	x	-13	7	0.0056	0.0043	0.031	0.0073	0.019	0.01
Cn1c(O)c(C2=c3ccccc3=NC2=O)[nH]c1=S	27*	x	5	0	0.015*	0.061*	0.032	0.031*	0.043*	0.014*
COc1ccc(NC(=O)c2ccccc2C)c(OC)c1	0.97	x	-3	-8	x	x	x	x	x	x
COc1ccc(NS(=O)(=O)c2cc(NC(=O)/C=C/c3ccccc3OC)ccc2N2CCCCC2)cc1	0.15	0.081	x	5	x	x	x	x	x	x
Cc1ccsc1/C=N/n1c(-c2ccccc2)n[nH]c1=S	9.8*	0.97	x	8	0.014*	0.039*	0.036	0.015*	u	0.013*
CN(CC(=O)Nc1cc(S(=O)(=O)N2CCCC2)ccc1Cl)Cc1cccs1	-5.3*	x	3	x	u	0.0047	0.032	0.0034	0.014*	0.011
CS(=O)(=O)Oc1ccc(/C=N/NC(=O)c2ccncc2)cc1	0.037	1	7	-13	x	x	x	x	x	x
Cc1nc(C(=O)NC2CCCCC2)sc1C1(C)CC(c2cccnc2)=NO1 (stereo not drawn)	x	x	-3	x	x	x	x	x	x	x
N#CC1=C(N)Oc2n[nH]c(-c3cccs3)c2C1c1ccncc1 (stereo not drawn)	0.11	-0.023	1	4	x	x	x	x	x	x
SMILES	Cl transport mod	ROMK primary	Rad51 HR inh	PKD1 inh	KCC2 secondary	KCC2 bumet counter	KCC2 sec2	HEK293 Tl flux	KCC2 retest ouab	HEK counter2
O=C(O)c1ccc(C=C(c2nc3ccccc3s2)c2nc3ccccc3s2)cc1	-5.2*	-0.085	3	-10	0.0077	0.0068	0.031	0.0062	0.017	0.0095
O=C(NCc1cccs1)C1CCN(S(=O)(=O)c2ccccc2F)CC1	-0.6	x	-11	x	x	x	x	x	x	x
S=c1[nH]nc(-c2ccc(Br)cc2)n1Cc1ccccc1	24*	-0.25	-16	1	0.011	0.027*	0.035	0.026*	0.029*	u
O=C(COc1ccccc1F)NCC(c1ccco1)N1CCCC1 (stereo not drawn)	1.2	1.1	3	8	x	x	x	x	x	x
C/C(=N\NC(=O)Cc1ccccc1)c1cccs1	0.031	-0.03	-6	1	x	x	x	x	x	x
O=C(NCc1ccco1)c1nc2c(nnn2Cc2cccc(Cl)c2)c(=O)[nH]1	-4.7*	x	-13	0	0.0051	0.0058*	u	0.0063*	0.014*	0.01
CCC(C)NC(=O)CSc1nc(-c2cccs2)cc(C(F)(F)F)n1 (stereo not drawn)	2.9*	-0.48	-3	-12	0.0058	0.0044	0.03	0.0074	0.019	0.01
C/C(=N\NC(=S)NCc1ccccc1)c1ccc(Cl)s1	10*	0.15	-2	-1	0.0097	0.017*	0.034	u	0.026*	0.012
CCOC(=O)C(C#N)(Cc1cc(OC)cc(OC)c1)Cc1cc(OC)cc(OC)c1	x	x	6	x	x	x	x	x	x	x
COc1ccccc1-c1nnc2sc(COc3ccc(F)cc3)nn12	-3.9*	-3.1	x	14	0.0066	0.0048	u	0.0059*	0.015*	u
Cc1nn(CCCC(=O)N2CCc3ccccc3C2)c(=O)c2cc3sccc3n12	-6.5*	x	x	-6	0.0058	0.0051	u	u	0.012*	0.011
CCCCNC(=O)c1ccc2c(=O)n(CCCOCC)c(=S)[nH]c2c1	0.24	x	-9	1	x	x	x	x	x	x
N#Cc1nc(Cc2cccc3ccccc23)oc1NCCN1CCOCC1	-4.5*	-1.8	0	-4	0.0059	0.0047	0.023*	0.0069	u	0.01
COc1ccc(CNC(=S)NC(C)CCc2ccccc2)cc1 (stereo not drawn)	-4.9*	-0.26	12	-1	0.0053*	u	u	0.0058*	0.013*	0.0098
Cc1ccc(Cl)cc1NC(=S)N/N=C/c1cccc2ccccc12	30*	x	10	x	0.0091	0.035*	0.033	u	0.028*	0.013
CC(=C\c1ccccc1)/C=C1/SC(=O)N(CCCC(=O)Nc2ccc(C(=O)O)cc2)C1=O	-4.2	-0.9	4	7	x	x	x	x	x	x
CCN1CCN(c2ccc(S(=O)(=O)N3CCCC3)cn2)CC1	-0.63	0.4	-3	-1	x	x	x	x	x	x
O=C(c1cc(COc2c(F)cccc2F)on1)N1CCC(c2ccccc2Cl)C1 (stereo not drawn)	x	0.45	x	-1	x	x	x	x	x	x
